Assays:
[1] = test system: Midbrain; test: Drug uptake in cynomolgus monkey midbrain after 85 mins; type: ADME, tissue-based, Macaca fascicularis; conditions: in vivo
Method in brief: (§1)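 Baseline microPET (Concorde P4) scans in one anesthetized adult male cynomolgus monkey (7.50–8.35 kg) after i.v. radiotracer. Attenuation correction used a 68Ge transmission scan; OSEM reconstruction, 3 mm resolution. Value is the region-of-interest to cerebellum activity ratio at 85 min post-injection.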

[2] = test system: Occipital cortex; test: Drug uptake in cynomolgus monkey occipital cortex after 85 mins; type: ADME, tissue-based, Macaca fascicularis; conditions: in vivo; method in brief: as §1
[3] = test system: Caudate; test: Drug uptake in cynomolgus monkey caudate in presence of citalopram after 115 mins; type: ADME, tissue-based, Macaca fascicularis, Caudate nucleus; conditions: in vivo
Method in brief: (§2)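 Chase microPET scans in the same male cynomolgus monkey after i.v. 11C radiotracer (6.90–18.10 mCi). R,S-citalopram·HBr, 1.5 mg/kg, was given i.v. as a 30 s bolus at 45 min (ratios at 45 and 85 min) or 60 min (ratios at 55 and 115 min) post-tracer. Value is the region-to-cerebellum activity ratio before and after citalopram.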

[4] = test system: Medulla; test: Drug uptake in cynomolgus monkey medulla after 55 mins; type: ADME, tissue-based, Macaca fascicularis, Medulla of organ; conditions: in vivo; method in brief: as §2
[5] = test system: Thalamus; test: Drug uptake in cynomolgus monkey thalamus after 55 mins; type: ADME, tissue-based, Macaca fascicularis; conditions: in vivo; method in brief: as §2
[6] = test system: Midbrain; test: Drug uptake in cynomolgus monkey midbrain in presence of citalopram after 115 mins; type: ADME, tissue-based, Macaca fascicularis; conditions: in vivo; method in brief: as §2
[7] = test system: Putamen; test: Drug uptake in cynomolgus monkey putamen after 85 mins; type: ADME, tissue-based, Macaca fascicularis; conditions: in vivo; method in brief: as §1
[8] = Partition coefficient, log P at pH 7.4; type: physicochemical; conditions: octanol/water
Method in brief: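 Each 11C-labelled radiotracer was partitioned between 1-octanol and 0.02 M phosphate buffer at pH 7.4.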

[9] = test system: Medulla; test: Drug uptake in cynomolgus monkey medulla in presence of citalopram after 115 mins; type: ADME, tissue-based, Macaca fascicularis, Medulla of organ; conditions: in vivo; method in brief: as §2
[10] = test system: Thalamus; test: Drug uptake in cynomolgus monkey thalamus after 85 mins; type: ADME, tissue-based, Macaca fascicularis; conditions: in vivo; method in brief: as §1
[11] = test system: Putamen; test: Drug uptake in cynomolgus monkey putamen after 55 mins; type: ADME, tissue-based, Macaca fascicularis; conditions: in vivo; method in brief: as §2
[12] = test system: Frontal cortex; test: Drug uptake in cynomolgus monkey frontal cortex after 85 mins; type: ADME, tissue-based, Macaca fascicularis; conditions: in vivo; method in brief: as §1
[13] = test system: Frontal cortex; test: Drug uptake in cynomolgus monkey frontal cortex after 55 mins; type: ADME, tissue-based, Macaca fascicularis; conditions: in vivo; method in brief: as §2
[14] = test system: Midbrain; test: Drug uptake in cynomolgus monkey midbrain after 55 mins; type: ADME, tissue-based, Macaca fascicularis; conditions: in vivo; method in brief: as §2
[15] = test system: Frontal cortex; test: Drug uptake in cynomolgus monkey frontal cortex in presence of citalopram after 115 mins; type: ADME, tissue-based, Macaca fascicularis; conditions: in vivo; method in brief: as §2
[16] = test system: Pons; test: Drug uptake in cynomolgus monkey pons after 55 mins; type: ADME, tissue-based, Macaca fascicularis; conditions: in vivo; method in brief: as §2
[17] = test system: Putamen; test: Drug uptake in cynomolgus monkey putamen in presence of citalopram after 115 mins; type: ADME, tissue-based, Macaca fascicularis; conditions: in vivo; method in brief: as §2
[18] = test system: Pons; test: Drug uptake in cynomolgus monkey pons in presence of citalopram after 115 mins; type: ADME, tissue-based, Macaca fascicularis; conditions: in vivo; method in brief: as §2
[19] = test system: Pons; test: Drug uptake in cynomolgus monkey pons after 85 mins; type: ADME, tissue-based, Macaca fascicularis; conditions: in vivo; method in brief: as §1
[20] = test system: Caudate; test: Drug uptake in cynomolgus monkey caudate after 55 mins; type: ADME, tissue-based, Macaca fascicularis, Caudate nucleus; conditions: in vivo; method in brief: as §2
[21] = test system: Occipital cortex; test: Drug uptake in cynomolgus monkey occipital cortex after 55 mins; type: ADME, tissue-based, Macaca fascicularis; conditions: in vivo; method in brief: as §2
[22] = test system: Caudate; test: Drug uptake in cynomolgus monkey caudate after 85 mins; type: ADME, tissue-based, Macaca fascicularis, Caudate nucleus; conditions: in vivo; method in brief: as §1
[23] = test system: Thalamus; test: Drug uptake in cynomolgus monkey thalamus in presence of citalopram after 115 mins; type: ADME, tissue-based, Macaca fascicularis; conditions: in vivo; method in brief: as §2
[24] = test system: Occipital cortex; test: Drug uptake in cynomolgus monkey occipital cortex in presence of citalopram after 115 mins; type: ADME, tissue-based, Macaca fascicularis; conditions: in vivo; method in brief: as §2
[25] = test system: Medulla; test: Drug uptake in cynomolgus monkey medulla after 85 mins; type: ADME, tissue-based, Macaca fascicularis, Medulla of organ; conditions: in vivo; method in brief: as §1
[26] = species: Homo sapiens; test: Selectivity for human NET to human SERT
Method in brief: (§3)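 Ratio of Ki at hDAT or hNET to Ki at hSERT. Ki values come from competition binding on transfected cell membranes: [125I]RTI-55 (MDCK-hDAT), [3H]nisoxetine (HEK-hNET) or [3H]citalopram (HEK-hSERT); 12 competitor concentrations from 10^-13 to 10^-5 M.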

[27] = species: Homo sapiens; test: Selectivity for human DAT to human SERT; method in brief: as §3
[28] = biological target: Sodium-dependent dopamine transporter (Homo sapiens, UniProt Q01959); test: Displacement of [125I]RTI-55 from human DAT expressed in MDCK cells; type: cell-based
Sodium-dependent dopamine transporter, sequence (Q01959 whole entry): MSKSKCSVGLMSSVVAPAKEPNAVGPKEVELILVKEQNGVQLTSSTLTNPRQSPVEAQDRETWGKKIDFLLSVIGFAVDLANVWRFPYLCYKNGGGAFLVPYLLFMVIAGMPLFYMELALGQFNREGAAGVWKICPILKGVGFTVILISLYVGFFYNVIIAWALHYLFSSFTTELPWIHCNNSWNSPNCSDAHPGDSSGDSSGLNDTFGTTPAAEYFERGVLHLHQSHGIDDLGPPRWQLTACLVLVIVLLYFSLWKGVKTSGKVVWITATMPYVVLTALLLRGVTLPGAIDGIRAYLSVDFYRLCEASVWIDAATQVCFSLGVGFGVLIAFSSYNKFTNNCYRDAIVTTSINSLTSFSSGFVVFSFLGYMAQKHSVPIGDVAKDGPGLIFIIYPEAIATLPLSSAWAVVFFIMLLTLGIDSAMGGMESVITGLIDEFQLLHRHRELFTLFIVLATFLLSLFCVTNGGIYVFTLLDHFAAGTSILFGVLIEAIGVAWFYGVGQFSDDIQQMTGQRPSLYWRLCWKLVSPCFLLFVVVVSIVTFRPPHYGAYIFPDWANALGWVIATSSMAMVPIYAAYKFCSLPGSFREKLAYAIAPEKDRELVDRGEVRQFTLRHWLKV
Method in brief: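 MDCK cells stably expressing hDAT, grown to confluency in DMEM with 10% FBS and Geneticin, harvested in PBS/0.53 mM EDTA. Membranes (30–70 µg protein) were incubated 1 h at room temperature with 2.0 nM [125I]RTI-55 in 42 mM sodium phosphate/320 mM sucrose, pH 7.4. Competitor: 12 concentrations, 10^-13 to 10^-5 M, in triplicate. Filtered through PEI-soaked GF/B filters; Ki averaged over ≥2 assays.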

[29] = biological target: Sodium-dependent noradrenaline transporter (Homo sapiens, UniProt P23975); test: Displacement of [3H]nisoxetine from human NET t expressed in HEK293 cells; type: cell-based
Sodium-dependent noradrenaline transporter, sequence (P23975 whole entry): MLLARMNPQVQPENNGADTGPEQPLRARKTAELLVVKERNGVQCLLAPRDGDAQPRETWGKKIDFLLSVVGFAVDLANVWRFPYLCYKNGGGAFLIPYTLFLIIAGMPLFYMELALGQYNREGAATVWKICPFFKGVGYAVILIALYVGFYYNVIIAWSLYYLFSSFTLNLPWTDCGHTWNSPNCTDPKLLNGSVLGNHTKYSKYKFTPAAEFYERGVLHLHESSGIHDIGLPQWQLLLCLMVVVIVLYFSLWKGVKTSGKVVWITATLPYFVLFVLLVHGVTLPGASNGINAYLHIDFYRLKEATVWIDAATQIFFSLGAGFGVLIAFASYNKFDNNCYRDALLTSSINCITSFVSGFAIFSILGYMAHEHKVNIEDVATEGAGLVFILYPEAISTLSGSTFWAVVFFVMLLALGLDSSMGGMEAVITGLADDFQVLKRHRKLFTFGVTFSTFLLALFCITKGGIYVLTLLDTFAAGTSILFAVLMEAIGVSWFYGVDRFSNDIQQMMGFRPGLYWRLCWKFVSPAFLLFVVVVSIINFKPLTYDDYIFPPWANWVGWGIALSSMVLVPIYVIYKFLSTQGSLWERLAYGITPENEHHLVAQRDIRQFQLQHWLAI
Method in brief: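 Membranes (30–70 µg protein) from HEK-293 cells stably expressing hNET. Equilibrium with [3H]nisoxetine for 4 h at 4 °C in 53 mM Tris, 320 mM NaCl, 5.3 mM KCl, pH 7.4 at 4 °C. Competitor: 12 concentrations, 10^-13 to 10^-5 M, in triplicate. Ended by vacuum filtration through PEI-presoaked GF/B filters; Ki averaged from at least two assays, each in duplicate.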

[30] = biological target: Sodium-dependent serotonin transporter (Homo sapiens, UniProt P31645); test: Displacement of [3H]citalopram from human SERT expressed in HEK293 cells; type: cell-based
Sodium-dependent serotonin transporter, sequence (P31645 whole entry): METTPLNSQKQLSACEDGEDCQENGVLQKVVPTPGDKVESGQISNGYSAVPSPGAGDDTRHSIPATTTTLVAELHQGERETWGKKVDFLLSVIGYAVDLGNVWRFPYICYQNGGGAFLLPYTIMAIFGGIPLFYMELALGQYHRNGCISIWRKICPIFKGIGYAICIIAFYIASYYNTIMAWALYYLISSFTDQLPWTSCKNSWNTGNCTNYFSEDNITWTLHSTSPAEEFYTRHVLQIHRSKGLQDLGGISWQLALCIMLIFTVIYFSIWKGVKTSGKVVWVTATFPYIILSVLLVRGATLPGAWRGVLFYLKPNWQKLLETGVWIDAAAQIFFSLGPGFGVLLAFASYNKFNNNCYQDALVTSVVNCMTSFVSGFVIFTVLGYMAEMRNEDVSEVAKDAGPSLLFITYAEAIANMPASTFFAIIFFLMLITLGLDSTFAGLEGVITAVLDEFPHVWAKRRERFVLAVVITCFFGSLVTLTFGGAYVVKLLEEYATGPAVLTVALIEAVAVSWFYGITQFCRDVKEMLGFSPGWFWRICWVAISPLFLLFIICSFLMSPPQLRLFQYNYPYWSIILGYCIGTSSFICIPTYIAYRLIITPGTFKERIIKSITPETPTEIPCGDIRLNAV
Method in brief: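 Membranes (30–70 µg protein) from HEK-293 cells stably expressing hSERT, grown in DMEM/10% FBS/Geneticin. Incubated 2 h at room temperature with [3H]citalopram in 53 mM Tris, 126 mM NaCl, 5.3 mM KCl, pH 7.9. Competitor: 12 concentrations, 10^-13 to 10^-5 M, in triplicate. Rapid filtration on GF/B with cold buffer washes; Ki averaged from ≥2 separate assays.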

[31] = test system: Pons; test: Drug uptake in cynomolgus monkey pons in presence of citalopram after 85 mins; type: ADME, tissue-based, Macaca fascicularis; conditions: in vivo; method in brief: as §2
[32] = test system: Caudate; test: Drug uptake in cynomolgus monkey caudate after 45 mins; type: ADME, tissue-based, Macaca fascicularis, Caudate nucleus; conditions: in vivo, 0.75 h; method in brief: as §2
[33] = test system: Occipital cortex; test: Drug uptake in cynomolgus monkey occipital cortex in presence of citalopram after 85 mins; type: ADME, tissue-based, Macaca fascicularis; conditions: in vivo; method in brief: as §2
[34] = test system: Frontal cortex; test: Drug uptake in cynomolgus monkey frontal cortex after 45 mins; type: ADME, tissue-based, Macaca fascicularis; conditions: in vivo, 0.75 h; method in brief: as §2
[35] = test system: Putamen; test: Drug uptake in cynomolgus monkey putamen after 45 mins; type: ADME, tissue-based, Macaca fascicularis; conditions: in vivo, 0.75 h; method in brief: as §2
[36] = test system: Pons; test: Drug uptake in cynomolgus monkey pons after 45 mins; type: ADME, tissue-based, Macaca fascicularis; conditions: in vivo, 0.75 h; method in brief: as §2
[37] = test system: Thalamus; test: Drug uptake in cynomolgus monkey thalamus after 45 mins; type: ADME, tissue-based, Macaca fascicularis; conditions: in vivo, 0.75 h; method in brief: as §2
[38] = test system: Midbrain; test: Drug uptake in cynomolgus monkey midbrain after 45 mins; type: ADME, tissue-based, Macaca fascicularis; conditions: in vivo, 0.75 h; method in brief: as §2
[39] = test system: Putamen; test: Drug uptake in cynomolgus monkey putamen in presence of citalopram after 85 mins; type: ADME, tissue-based, Macaca fascicularis; conditions: in vivo; method in brief: as §2
[40] = test system: Medulla; test: Drug uptake in cynomolgus monkey medulla in presence of citalopram after 85 mins; type: ADME, tissue-based, Macaca fascicularis, Medulla of organ; conditions: in vivo; method in brief: as §2
[41] = test system: Frontal cortex; test: Drug uptake in cynomolgus monkey frontal cortex in presence of citalopram after 85 mins; type: ADME, tissue-based, Macaca fascicularis; conditions: in vivo; method in brief: as §2
[42] = test system: Midbrain; test: Drug uptake in cynomolgus monkey midbrain in presence of citalopram after 85 mins; type: ADME, tissue-based, Macaca fascicularis; conditions: in vivo; method in brief: as §2
[43] = test system: Medulla; test: Drug uptake in cynomolgus monkey medulla after 45 mins; type: ADME, tissue-based, Macaca fascicularis, Medulla of organ; conditions: in vivo, 0.75 h; method in brief: as §2
[44] = test system: Occipital cortex; test: Drug uptake in cynomolgus monkey occipital cortex after 45 mins; type: ADME, tissue-based, Macaca fascicularis; conditions: in vivo, 0.75 h; method in brief: as §2
[45] = test system: Thalamus; test: Drug uptake in cynomolgus monkey thalamus in presence of citalopram after 85 mins; type: ADME, tissue-based, Macaca fascicularis; conditions: in vivo; method in brief: as §2
[46] = test system: Caudate; test: Drug uptake in cynomolgus monkey caudate in presence of citalopram after 85 mins; type: ADME, tissue-based, Macaca fascicularis, Caudate nucleus; conditions: in vivo; method in brief: as §2

## CN([11CH3])Cc1cc(Br)ccc1Sc1ccc(CO)cc1N
[1]
  Ratio: 3.24
[2]
  Ratio: 1.34
[3]
  Ratio: 1
[4]
  Ratio: 2.3
[5]
  Ratio: 1.8
[6]
  Ratio: 1.2
[7]
  Ratio: 2.4
[8]
  logD: 2.63
[9]
  Ratio: 1.1
[10]
  Ratio: 2.3
[11]
  Ratio: 1.6
[12]
  Ratio: 1.06
[13]
  Ratio: 1
[14]
  Ratio: 2.4
[15]
  Ratio: 1
[16]
  Ratio: 2
[17]
  Ratio: 1.2
[18]
  Ratio: 1.23
[19]
  Ratio: 2.8
[20]
  Ratio: 1.4
[21]
  Ratio: 1.35
[22]
  Ratio: 1.7
[23]
  Ratio: 1.4
[24]
  Ratio: 1.1
[25]
  Ratio: 2.6

## CN(C)Cc1cc(I)ccc1Sc1ccc(CO)cc1N
[26]
  Ratio Ki: > 1000
[27]
  Ratio Ki: > 1000
[28]
  Ki: > 2000 nM
[29]
  Ki: 467 nM
[30]
  Ki: 0.31 nM

## CN([11CH3])Cc1cc(F)ccc1Sc1ccc(CO)cc1N
[31]
  Ratio: 1.4
[1]
  Ratio: 3.4
[32]
  Ratio: 1.6
[33]
  Ratio: 1.04
[34]
  Ratio: 1.06
[8]
  logD: 2.06
[35]
  Ratio: 1.8
[36]
  Ratio: 2
[10]
  Ratio: 2.3
[37]
  Ratio: 1.9
[38]
  Ratio: 2.3
[39]
  Ratio: 1.2
[40]
  Ratio: 1.1
[12]
  Ratio: 1.04
[41]
  Ratio: 1
[42]
  Ratio: 1.2
[43]
  Ratio: 2
[19]
  Ratio: 2.8
[44]
  Ratio: 1.3
[45]
  Ratio: 1.3
[46]
  Ratio: 1.06
[25]
  Ratio: 2.1

## CN(C)Cc1cc(F)ccc1Sc1ccc(CO)cc1N
[26]
  Ratio Ki: 490
[27]
  Ratio Ki: > 1000
[28]
  Ki: > 2000 nM
[29]
  Ki: 618 nM
[30]
  Ki: 1.26 nM

## CN(C)Cc1cc(Br)ccc1Sc1ccc(CO)cc1N
[26]
  Ratio Ki: > 2000
[27]
  Ratio Ki: 762
[28]
  Ki: 221 nM
[29]
  Ki: 725 nM
[30]
  Ki: 0.29 nM

## CN([11CH3])Cc1cc(I)ccc1Sc1ccc(CO)cc1N
[1]
  Ratio: 3
[2]
  Ratio: 1.2
[3]
  Ratio: 1.3
[4]
  Ratio: 2.5
[5]
  Ratio: 2
[6]
  Ratio: 1.7
[7]
  Ratio: 2.3
[8]
  logD: 1.82
[9]
  Ratio: 1.6
[10]
  Ratio: 2.06
[11]
  Ratio: 1.9
[12]
  Ratio: 1.09
[13]
  Ratio: 1
[14]
  Ratio: 2.4
[15]
  Ratio: 1
[16]
  Ratio: 1.9
[17]
  Ratio: 1.4
[18]
  Ratio: 1.5
[19]
  Ratio: 1.65
[20]
  Ratio: 1.8
[21]
  Ratio: 1.2
[22]
  Ratio: 1.8
[23]
  Ratio: 1.63
[24]
  Ratio: 1.1
[25]
  Ratio: 2.4

## CN(C)Cc1ccccc1Sc1ccc(CO)cc1N
[26]
  Ratio Ki: 532
[8]
  logD: 1.6
[27]
  Ratio Ki: > 1000
[28]
  Ki: > 1000 nM
